Measured values: ChEMBL document CHEMBL4038327, “Inhibitory Kappa B Kinase α (IKKα) Inhibitors That Recapitulate Their Selectivity in Cells against Isoform-Related Biomarkers” (J Med Chem, 2017)

Experiments:
[1] = molecular target: T1, Inhibitor of nuclear factor kappa-B kinase subunit alpha (Mus musculus) (UniProt Q60680); experiment: Inhibition of IKKalpha in IKKbeta knockout mouse embryonic fibroblast cells harboring Adv.NF-kB.luc assessed as IL-1beta induced NF-kB transcriptional activation at 100 uM pretreated for 1 hr followed by IL-1beta stimulation for 6 hrs by luciferase reporter gene assay relative to control; parameters: scale not given: the % may be the effect or the level left
T1 sequence (whole entry): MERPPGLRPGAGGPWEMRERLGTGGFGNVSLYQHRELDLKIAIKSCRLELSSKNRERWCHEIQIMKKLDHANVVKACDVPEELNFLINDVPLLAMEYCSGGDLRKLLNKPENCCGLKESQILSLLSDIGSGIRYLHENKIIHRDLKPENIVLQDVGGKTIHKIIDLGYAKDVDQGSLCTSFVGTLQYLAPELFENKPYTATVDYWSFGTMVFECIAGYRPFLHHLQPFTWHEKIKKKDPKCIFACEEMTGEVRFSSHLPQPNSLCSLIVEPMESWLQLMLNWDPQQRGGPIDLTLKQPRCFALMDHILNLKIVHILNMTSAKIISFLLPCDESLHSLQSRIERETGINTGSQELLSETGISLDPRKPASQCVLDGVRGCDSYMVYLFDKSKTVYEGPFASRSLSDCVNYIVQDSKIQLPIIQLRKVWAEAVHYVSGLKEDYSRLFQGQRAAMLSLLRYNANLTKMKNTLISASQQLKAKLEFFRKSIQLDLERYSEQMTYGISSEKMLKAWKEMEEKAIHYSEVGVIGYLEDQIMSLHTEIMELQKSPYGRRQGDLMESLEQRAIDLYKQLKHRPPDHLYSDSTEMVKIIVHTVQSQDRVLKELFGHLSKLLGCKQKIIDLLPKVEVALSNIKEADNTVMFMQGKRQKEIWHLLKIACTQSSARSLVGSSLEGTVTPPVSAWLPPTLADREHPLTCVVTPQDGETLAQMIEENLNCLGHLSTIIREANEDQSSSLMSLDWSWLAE
Method in brief: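 IKKβ knockout MEFs infected with Adv.NF-kB.luc (up to 300 pfu/cell, 24 h, 10% DMEM), replated and serum-starved 24 h. Pretreated 1 h with compound, then IL-1β (10 ng/mL) for 6 h. Lysis buffer contained 0.2 mM luciferin, and luminescence was read as RLU. Results are expressed as % of IL-1β + DMSO stimulation.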

[2] = molecular target: T2, Serine/threonine-protein kinase D1 (Homo sapiens) (UniProt Q15139); experiment: Inhibition of N-terminal His6 tagged recombinant human full length PKCmu expressed in Sf21 cells at 10 uM relative to control
T2 sequence (whole entry): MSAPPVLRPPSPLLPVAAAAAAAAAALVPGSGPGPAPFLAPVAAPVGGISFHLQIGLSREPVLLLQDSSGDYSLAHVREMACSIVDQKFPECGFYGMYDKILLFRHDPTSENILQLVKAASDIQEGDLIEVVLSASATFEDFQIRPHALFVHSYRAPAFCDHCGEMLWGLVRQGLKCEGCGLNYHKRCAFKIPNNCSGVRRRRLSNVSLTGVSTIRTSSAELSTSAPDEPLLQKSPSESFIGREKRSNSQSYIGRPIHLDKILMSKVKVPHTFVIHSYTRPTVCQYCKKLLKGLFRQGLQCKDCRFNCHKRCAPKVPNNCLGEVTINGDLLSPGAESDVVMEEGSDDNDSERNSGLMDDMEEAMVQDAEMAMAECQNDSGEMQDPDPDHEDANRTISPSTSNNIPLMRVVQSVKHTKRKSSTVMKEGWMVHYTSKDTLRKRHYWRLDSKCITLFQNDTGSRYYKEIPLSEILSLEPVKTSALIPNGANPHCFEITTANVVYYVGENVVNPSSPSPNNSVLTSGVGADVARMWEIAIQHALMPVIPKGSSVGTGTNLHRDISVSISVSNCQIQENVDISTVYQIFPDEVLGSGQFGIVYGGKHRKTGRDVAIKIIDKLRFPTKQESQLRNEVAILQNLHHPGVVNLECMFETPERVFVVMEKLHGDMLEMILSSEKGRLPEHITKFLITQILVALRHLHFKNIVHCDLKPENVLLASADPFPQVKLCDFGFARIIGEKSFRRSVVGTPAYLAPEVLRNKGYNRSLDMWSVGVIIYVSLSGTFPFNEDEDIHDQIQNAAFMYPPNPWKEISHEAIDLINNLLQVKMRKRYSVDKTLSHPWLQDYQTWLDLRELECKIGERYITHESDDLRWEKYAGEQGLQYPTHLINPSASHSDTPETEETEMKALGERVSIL
Method in brief: (§1)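 Outsourced commercial kinase panel run at a single concentration, with duplicate assay points.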

[3] = molecular target: Casein kinase I isoform delta (Homo sapiens) (UniProt P48730); experiment: Inhibition of recombinant human N-terminal GST-tagged CK1delta (1 to 294 residues) expressed in Escherichia coli at 10 uM relative to control; method in brief: as §1
[4] = molecular target: T3, Inhibitor of nuclear factor kappa-B kinase subunit alpha (Homo sapiens, UniProt O15111); experiment: Inhibition of recombinant human N-terminal GST-tagged IKKalpha (1 to 745 residues) expressed in baculovirus expression system using biotinylated IkBalpha as substrate after 60 mins by DELFIA
T3 sequence (O15111 whole entry): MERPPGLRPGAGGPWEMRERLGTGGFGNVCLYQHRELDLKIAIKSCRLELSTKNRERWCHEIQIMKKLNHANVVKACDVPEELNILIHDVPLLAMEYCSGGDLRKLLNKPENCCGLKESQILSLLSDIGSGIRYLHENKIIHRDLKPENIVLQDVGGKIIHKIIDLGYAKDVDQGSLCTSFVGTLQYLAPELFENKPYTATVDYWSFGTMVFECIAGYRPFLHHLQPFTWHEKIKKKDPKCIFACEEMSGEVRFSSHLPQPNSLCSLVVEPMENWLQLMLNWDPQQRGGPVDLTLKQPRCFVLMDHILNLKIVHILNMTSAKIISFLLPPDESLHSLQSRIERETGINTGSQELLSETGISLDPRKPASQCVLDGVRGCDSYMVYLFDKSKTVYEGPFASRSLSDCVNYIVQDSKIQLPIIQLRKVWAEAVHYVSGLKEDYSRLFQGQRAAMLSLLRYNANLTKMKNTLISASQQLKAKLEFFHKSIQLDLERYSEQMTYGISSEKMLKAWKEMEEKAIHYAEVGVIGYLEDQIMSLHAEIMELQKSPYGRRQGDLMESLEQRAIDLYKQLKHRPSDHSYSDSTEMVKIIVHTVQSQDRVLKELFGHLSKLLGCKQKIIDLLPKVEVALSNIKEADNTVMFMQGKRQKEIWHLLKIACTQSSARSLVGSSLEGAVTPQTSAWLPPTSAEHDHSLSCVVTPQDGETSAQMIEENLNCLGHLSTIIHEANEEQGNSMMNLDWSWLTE

Chain of Casein kinase I isoform delta (Homo sapiens) (P48730 whole entry, looked up, the tested form may be a part, canonical isoform): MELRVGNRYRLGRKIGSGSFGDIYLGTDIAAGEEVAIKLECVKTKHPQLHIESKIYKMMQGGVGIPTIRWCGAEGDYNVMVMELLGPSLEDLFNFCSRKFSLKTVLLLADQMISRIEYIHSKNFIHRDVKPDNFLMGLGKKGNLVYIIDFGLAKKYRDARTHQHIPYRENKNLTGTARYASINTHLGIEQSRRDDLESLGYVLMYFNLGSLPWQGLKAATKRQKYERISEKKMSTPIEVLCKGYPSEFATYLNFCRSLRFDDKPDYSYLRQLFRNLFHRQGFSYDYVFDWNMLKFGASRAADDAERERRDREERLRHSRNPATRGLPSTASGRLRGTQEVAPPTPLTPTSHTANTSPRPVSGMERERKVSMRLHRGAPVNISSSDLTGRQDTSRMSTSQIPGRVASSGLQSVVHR

N#Cc1c[nH]c2nc(N)nc(-c3ccc(S(N)(=O)=O)cc3)c12
Activity [1]: -40.9% | inhibition [2]: > 80% | inhibition [3]: > 80% | Ki [4]: 80 nM
